# Measurements pooled from the literature.
# Each line is one published result; the experiments were not run side by side.
# Organism: Escherichia coli
SMILES,test,test system,quantity,value
CCCCCCCCCCCC(=O)OC[C@H]1O[C@@H](n2cc(C)c(=O)[nH]c2=O)C[C@@H]1O,"microbial killing, broth dilution",,MBC,16 µg/mL
O=C(N/N=C/c1ccc([N+](=O)[O-])o1)c1ccc(O)cc1,microbial growth,,MIC90,31.2 µg/mL
COC(=O)c1cc(-c2cccc(NC(=S)Nc3ccc(Cl)cc3)c2)on1,"microbial growth, broth dilution",ATCC25922,MIC,> 64 µg/mL
O=C(O)c1cn(C2CC2)c2cc(N3CCNCC3)c(F)cc2c1=O,microbial killing,,MBC,0.019 µg/mL
C[n+]1c(/C=C/c2ccc(O)cc2)cc(/C=C2\Sc3ccccc3N2CCCN2CCCC2)c2ccccc21.[I-],"microbial growth, broth dilution",ATCCBAA2469,MIC,16 µg/mL
COC(=O)c1cc(-c2cccc(NC(=S)Nc3ccc(C)cc3)c2)on1,"microbial growth, broth dilution",ATCC25922,MIC,> 64 µg/mL
O=C(Sc1cccccc1=O)c1ccccc1,"microbial growth, broth dilution",ATCC35218,MIC80,19.8 µM
CCC(CCCCCCCCCCc1cc(O)cc(O)c1)C(C)C (stereo not shown),microbial growth,,IC50,34.3 µM
COC(=O)c1cc(-c2cccc(NC(=O)Nc3ccc(F)cc3F)c2)on1,"microbial growth, broth dilution",ATCC25922,MIC,> 64 µg/mL
CC(C)CCCCCCCCCCCCCCCc1cc(O)cc(O)c1,microbial growth,,IC50,70.2 µM
Cc1c(NN=C(C#N)C2=NC(=O)CS2)c(=O)n(-c2ccccc2)n1C,"microbial killing, broth dilution",,MBC,0.25 µg/mL
COC(=O)c1cc(-c2cccc(NC(=O)Nc3ccc(F)c(F)c3)c2)on1,"microbial growth, broth dilution",ATCC25922,MIC,> 64 µg/mL
CC(C)C(C)CCCCCCCCCCCc1cc(O)cc(O)c1 (stereo not shown),microbial growth,,IC50,50.2 µM
